The subject of test [1] is NCI-H187. Briefly: Cytotoxicity against human NCI-H187 cells at 20 ug/ml. It is filed as functional, cell-based.
Test [2] relates to KB. Briefly: Cytotoxicity against human KB cells at 20 ug/ml. It is filed as functional, cell-based.
Test [3] relates to BC. Briefly: Cytotoxicity against human BC cells at 20 ug/ml. It is filed as functional, cell-based.
The test system of test [4] is Plasmodium falciparum. The experiment in a line: Antiplasmodial activity against multidrug-resistant Plasmodium falciparum K1 at 20 ug/ml as [3H]hypoxanthine uptake. It is filed as functional, organism-based.
Test [5] relates to Mycobacterium tuberculosis. The experiment in a line: Antimycobacterial activity against Mycobacterium tuberculosis H37Ra by alamar blue assay. The class given is functional. In outline: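 M. tuberculosis H37Ra tested in the Microplate Alamar Blue Assay (MABA). Isoniazid and kanamycin sulfate were the reference drugs.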
Test [6] deals with Plasmodium falciparum. The experiment in a line: Antiplasmodial activity against multidrug-resistant Plasmodium falciparum K1 as [3H]hypoxanthine uptake. The class given is functional, organism-based. The essentials:
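P. falciparum K1 (multidrug-resistant) maintained in culture by the Trager–Jensen method. Microculture radioisotope technique, with growth read as in vitro [3H]-hypoxanthine uptake by the parasites. IC50 is the concentration giving 50% reduction in parasite growth. Artemisinin was the reference standard.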

In test [7] the test system is NCI-H187. Briefly: Cytotoxicity against human NCI-H187 cells. It is filed as functional, cell-based. In outline:
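Human small cell lung cancer NCI-H187 cell line, assayed by the colorimetric method of Skehan and co-workers. Ellipticine served as the reference substance.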

Test [8] is described as follows: Cytotoxicity against human BC cells. It is filed as functional, cell-based. The essentials:
(§1)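 Human epidermoid carcinoma (KB) and human breast cancer (BC) cell lines assessed by a colorimetric cytotoxicity method following Skehan and co-workers. Ellipticine was the reference substance.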

Test [9] concerns KB. Briefly: Cytotoxicity against human KB cells. It is filed as functional, cell-based. The essentials: as §1

Each structure is given as a SMILES string. Converted amounts (≈) assume the structure as drawn. The source made the active and inactive calls. The rule behind the calls is not given here.

Consider `CC1(C)C=Cc2c(ccc3c2O[C@H](c2ccc(O)cc2)CC3)O1`, for which the result in test [1], in test [2], in test [3] and in [4] was inactive. The MIC in [5] turned out to be 25 µg/mL (≈ 81.1 µM).
As to `COc1ccc([C@@H]2CC(=O)c3c(O)cc(O)c(CC=C(C)C)c3O2)c(CC=C(C)C)c1O`, the outcome in [2] and in test [3] was inactive. The IC50 in [6] amounted to 3.3 µg/mL (≈ 7.53 µM); in [7], 8.1 µg/mL (≈ 18.5 µM). This molecule also displayed an MIC in test [5] of 12.5 µg/mL (≈ 28.5 µM).
`COc1cc2c(cc1O)-c1cc(O)c(OC)c(OC)c1C=CC2`: the outcome in test [1], in test [2], in test [3] and in [4] was inactive. In test [5], 50 µg/mL (≈ 159 µM) was the least that counted as inhibitory (MIC).
Consider `NNC(=O)c1ccncc1` [ISONIAZID], for which, in test [5], the minimal inhibitory concentration (MIC) stood at 0.04 µg/mL (≈ 0.292 µM).
`C[C@@H]1CC[C@H]2[C@@H](C)C(=O)O[C@@H]3O[C@@]4(C)CC[C@@H]1[C@]32OO4` [ARTEMISININ]: the half-inhibitory concentration (IC50) in test [6] turned out to be 0.001 µg/mL (≈ 0.00354 µM).
Turning to `Cc1c2ccncc2c(C)c2c1[nH]c1ccccc12` [ELLIPTECINE], the IC50 in test [8], in test [9] and in [7] was 0.4 µg/mL (≈ 1.62 µM) each time.
On to `COc1cc2c(c(CC=C(C)C)c1O)O[C@H](c1ccc(O)c(O)c1CC=C(C)C)CC2`, for which the outcome in test [1], in test [2] and in test [3] was inactive. This molecule also gave a half-maximal inhibitory concentration (IC50) in test [6] of 3.1 µg/mL (≈ 7.3 µM). Besides, the minimum inhibitory concentration (MIC) in test [5] stood at 25 µg/mL (≈ 58.9 µM).
In [5], `NC[C@H]1O[C@H](O[C@H]2[C@H](O)[C@@H](O[C@H]3O[C@H](CO)[C@@H](O)[C@H](N)[C@H]3O)[C@H](N)C[C@@H]2N)[C@H](O)[C@@H](O)[C@@H]1O.O=S(=O)(O)O` [KANAMYCIN SULFATE] displayed a minimum inhibitory concentration (MIC) of 2 µg/mL.
Take `CC(C)=CCc1c([C@@H]2CC(=O)c3c(O)cc(O)c(CC=C(C)C)c3O2)cc2c(c1O)OC(C)(C)C=C2`: the IC50 worked out at 1.7 µg/mL (≈ 3.47 µM) in test [8], 1.2 µg/mL (≈ 2.45 µM) in [9], 2.6 µg/mL (≈ 5.3 µM) in test [6] and 0.6 µg/mL (≈ 1.22 µM) in [7]. Besides, inhibition of growth in test [5] (MIC) required 6.3 µg/mL (≈ 12.8 µM).

For orientation: MIC means the lowest concentration found to suppress growth. A higher MIC goes with a less susceptible organism. By IC50 is commonly meant the concentration at which inhibition is half-maximal. Low values mean greater potency, high ones weaker potency.

These data come from ChEMBL document CHEMBL1151226, “New bioactive prenylflavonoids and dibenzocycloheptene derivative from roots of Dendrolobium lanceolatum” (J Nat Prod, 2004).
